Results published in PubChem BioAssay AID623942 (The Scripps Research Institute Molecular Screening Center, 2012).
pIC50: −log10 of the molar value. The source made the active and inactive calls.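 How the source made its calls: active means IC50 at or below 50 µM; inactive means IC50 above 50 µM.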

Target: RecBCD enzyme subunit RecC (Escherichia coli (strain K12)) + RecBCD enzyme subunit RecB (Escherichia coli (strain K12)) (UniProt P07648+P08394)
Experiment: RecBCD helicase and Chi cutting inhibitors, dose response, counter-screen for AddAB inhibitor project, biochemical, radioactive gel readout (AID 623942)
Details: purified RecBCD, Chi cutting/unwinding
Procedure, shortened: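 Material: purified Escherichia coli RecBCD helicase-nuclease complex / Input: 0.15 nM RecBCD / Compound dosing: serial dilutions, top 500 µM nominal / Technique: gel autoradiography / Timing: 1 min at 37 °C / Control set: DMSO-only reaction as uninhibited reference / Read-out basis: IC50 from Chi-cut band reduction vs DMSO / Reagent: 0.1 nM labeled Chi+F DNA plus 5 mM ATP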

Chain of RecBCD enzyme subunit RecC (Escherichia coli (strain K12)) + RecBCD enzyme subunit RecB (Escherichia coli (strain K12)) (P07648 whole entry, looked up): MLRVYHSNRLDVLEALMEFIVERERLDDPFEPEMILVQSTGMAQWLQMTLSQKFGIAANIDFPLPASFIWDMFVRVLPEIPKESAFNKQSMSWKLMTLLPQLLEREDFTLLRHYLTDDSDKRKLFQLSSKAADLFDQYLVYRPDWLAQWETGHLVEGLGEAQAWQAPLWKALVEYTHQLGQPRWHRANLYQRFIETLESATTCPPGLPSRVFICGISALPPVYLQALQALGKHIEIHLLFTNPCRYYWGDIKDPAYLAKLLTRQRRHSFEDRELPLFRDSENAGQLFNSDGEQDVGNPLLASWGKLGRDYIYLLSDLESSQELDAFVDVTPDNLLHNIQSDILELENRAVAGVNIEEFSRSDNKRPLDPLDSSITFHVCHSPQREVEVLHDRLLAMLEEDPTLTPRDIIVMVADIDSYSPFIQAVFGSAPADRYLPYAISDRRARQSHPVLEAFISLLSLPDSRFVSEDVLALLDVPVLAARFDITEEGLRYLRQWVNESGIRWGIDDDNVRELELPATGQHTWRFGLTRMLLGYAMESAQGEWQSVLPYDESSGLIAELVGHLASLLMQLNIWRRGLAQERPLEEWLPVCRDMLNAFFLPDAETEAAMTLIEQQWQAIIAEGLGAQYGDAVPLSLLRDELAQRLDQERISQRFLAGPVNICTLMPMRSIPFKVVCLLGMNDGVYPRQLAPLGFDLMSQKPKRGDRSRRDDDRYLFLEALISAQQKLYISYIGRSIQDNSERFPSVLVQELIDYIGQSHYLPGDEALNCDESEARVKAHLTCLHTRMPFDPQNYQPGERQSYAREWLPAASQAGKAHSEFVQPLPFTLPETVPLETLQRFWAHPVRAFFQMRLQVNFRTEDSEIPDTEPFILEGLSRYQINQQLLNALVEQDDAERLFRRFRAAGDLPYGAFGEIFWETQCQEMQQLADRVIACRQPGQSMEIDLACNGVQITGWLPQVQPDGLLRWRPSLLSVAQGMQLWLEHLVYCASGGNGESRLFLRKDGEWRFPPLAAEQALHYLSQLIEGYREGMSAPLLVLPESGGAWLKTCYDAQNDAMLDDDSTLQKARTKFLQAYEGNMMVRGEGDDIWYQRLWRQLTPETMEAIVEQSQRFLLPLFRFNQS
Chain of RecBCD enzyme subunit RecC (Escherichia coli (strain K12)) + RecBCD enzyme subunit RecB (Escherichia coli (strain K12)) (P08394 whole entry, looked up): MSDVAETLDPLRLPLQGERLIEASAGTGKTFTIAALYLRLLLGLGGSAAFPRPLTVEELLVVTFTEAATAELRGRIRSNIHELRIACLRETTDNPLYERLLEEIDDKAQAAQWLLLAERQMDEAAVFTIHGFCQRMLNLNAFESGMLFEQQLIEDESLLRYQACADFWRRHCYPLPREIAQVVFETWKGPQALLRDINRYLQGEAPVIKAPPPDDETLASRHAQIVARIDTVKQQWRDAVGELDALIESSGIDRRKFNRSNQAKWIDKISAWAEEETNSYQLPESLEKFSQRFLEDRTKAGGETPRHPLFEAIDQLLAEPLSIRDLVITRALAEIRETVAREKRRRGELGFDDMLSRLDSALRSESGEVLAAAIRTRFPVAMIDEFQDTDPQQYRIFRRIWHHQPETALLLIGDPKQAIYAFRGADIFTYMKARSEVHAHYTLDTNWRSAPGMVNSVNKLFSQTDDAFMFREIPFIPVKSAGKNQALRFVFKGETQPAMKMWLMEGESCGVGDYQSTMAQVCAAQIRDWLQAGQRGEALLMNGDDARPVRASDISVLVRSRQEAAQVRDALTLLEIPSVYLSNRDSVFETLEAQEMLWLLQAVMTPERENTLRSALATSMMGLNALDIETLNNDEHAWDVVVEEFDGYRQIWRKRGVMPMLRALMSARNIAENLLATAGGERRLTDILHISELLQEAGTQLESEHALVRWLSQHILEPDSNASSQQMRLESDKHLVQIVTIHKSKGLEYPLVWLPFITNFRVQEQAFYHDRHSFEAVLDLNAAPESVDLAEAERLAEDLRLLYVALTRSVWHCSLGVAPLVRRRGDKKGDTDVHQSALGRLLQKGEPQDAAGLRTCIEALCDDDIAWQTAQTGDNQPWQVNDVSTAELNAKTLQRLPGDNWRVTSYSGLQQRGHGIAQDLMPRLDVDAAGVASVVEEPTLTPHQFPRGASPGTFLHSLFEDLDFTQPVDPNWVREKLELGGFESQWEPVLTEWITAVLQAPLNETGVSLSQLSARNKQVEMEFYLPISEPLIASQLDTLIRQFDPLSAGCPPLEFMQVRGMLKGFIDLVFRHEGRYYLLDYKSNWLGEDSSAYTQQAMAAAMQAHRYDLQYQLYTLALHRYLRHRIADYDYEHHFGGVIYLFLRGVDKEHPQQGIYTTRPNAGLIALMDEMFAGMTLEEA

SMILES | IC50 | pIC50
CCn1cc(C(=O)O)c(=O)c2cnc(N3CCN(C(=S)Nc4ccccc4C(F)(F)F)CC3)nc21 |  | 5.00
CCn1cc(C(=O)O)c(=O)c2cc(F)c(N3CCN(C(=S)Nc4cccc(C(F)(F)F)c4)CC3)cc21 |  | 6.22
CCn1cc(C(=O)O)c(=O)c2cnc(N3CCN(C(=S)Nc4cccc(C(F)(F)F)c4)CC3)nc21 |  | 6.22
Cc1ccc2nc(/C(C#N)=C\c3ccc([N+](=O)[O-])o3)[nH]c2c1 |  | 4.42
NC(=O)c1ccsc1NC(=O)COC(=O)c1ccc([N+](=O)[O-])o1 | inactive | 
C=CCn1c(Sc2ncc([N+](=O)[O-])s2)n[nH]c1=O | > 500 µM (inactive) | 
CCn1cc(C(=O)O)c(=O)c2cc(F)c(N3CCN(C(=S)Nc4ccccc4C(F)(F)F)CC3)cc21 |  | 4.70

The next lines start with the values.

IC50 | pIC50 | SMILES
> 500 µM (inactive) |  | O=C(NCc1cccnc1)c1ccc([N+](=O)[O-])o1
 | 4.70 | O=C(Nc1cccc(NC(=O)c2ccccc2Cl)c1)c1ccc([N+](=O)[O-])o1
> 500 µM (inactive) |  | CC(=O)Nc1ccc2nc(NC(=O)c3ccc([N+](=O)[O-])o3)sc2c1
> 500 µM (inactive) |  | O=C(OCC(=O)c1cccs1)c1ccc([N+](=O)[O-])o1
 | 4.31 | O=C(Nc1ncccn1)c1ccc([N+](=O)[O-])o1
 | 4.70 | N#Cc1c(NC(=O)c2ccc([N+](=O)[O-])o2)sc2c1CCC2
> 500 µM (inactive) |  | Cc1cccnc1NC(=O)c1ccc([N+](=O)[O-])o1
inactive |  | O=C(Nc1ccc(N2CCOCC2)cc1)c1ccc([N+](=O)[O-])o1
